According to ChEMBL document CHEMBL1154686, “Pyrazoline bearing benzimidazoles: search for anticancer agent” (2010):

Tests used:
Type in all cases: functional
HL-60(TB) = assay: Growth inhibition of human HL-60(TB) cells after 48 hrs by SRB assay; conditions: HL-60, 48 h
In short: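 NCI-60 protocol: cells seeded at 5,000–40,000/well by doubling time and preincubated 24 h at 37 °C, 5% CO2. Drug, dissolved in DMSO, was added at one dose (10^-5 M) or five 10-fold dilutions, then incubated 48 h. Suspension cells were fixed with 80% TCA (final 16%) and stained with 0.4% SRB, read at 515 nm. GI50 was derived from percentage growth versus time-zero and control.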

SR = assay: Growth inhibition of human SR cells after 48 hrs by SRB assay
In short: (§1)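 NCI 60-cell panel, five-dose format: cells plated at 5,000–40,000/well by doubling time, preincubated 24 h at 37 °C, 5% CO2; time-zero plates TCA-fixed. Compound dissolved in DMSO, five concentrations (0.01, 0.1, 1, 10, 100 µM) plus control, 48 h. Cells fixed with cold TCA, stained with 0.4% SRB in 1% acetic acid, bound dye solubilized in 10 mM trizma base, absorbance at 515 nm. GI50 taken from [(Ti–Tz)/(C–Tz)]×100 = 50.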

A549 = assay: Growth inhibition of human A549 cells after 48 hrs by SRB assay; conditions: A549, 48 h
In short: (§2)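 NCI-60 panel protocol with adherent lines. Cells were seeded at 5,000–40,000 cells/well, depending on doubling time, and pre-incubated 24 h at 37 °C, 5% CO₂. Time-zero plates were TCA-fixed at drug addition. Drugs were dissolved in DMSO and exposed for 48 h. Cells were fixed with cold TCA (final 10%) for 60 min at 4 °C, stained with 0.4% SRB in 1% acetic acid for 10 min, solubilized with 10 mM trizma base, and read at A515.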

EKVX = assay: Growth inhibition of human EKVX cells after 48 hrs by SRB assay; in short: as §2
HOP-92 = assay: Growth inhibition of human HOP92 cells after 48 hrs by SRB assay; conditions: HOP-92, 48 h; in short: as §2
NCI-H226 = assay: Growth inhibition of human NCI-H226 cells after 48 hrs by SRB assay; conditions: NCI-H226, 48 h; in short: as §2
NCI-H23 = assay: Growth inhibition of human NCI-H23 cells after 48 hrs by SRB assay; conditions: NCI-H23, 48 h; in short: as §2
NCI-H322M = assay: Growth inhibition of human NCI-H322M cells after 48 hrs by SRB assay; in short: as §2
NCI-H460 = assay: Growth inhibition of human NCI-H460 cells after 48 hrs by SRB assay; conditions: NCI-H460, 48 h; in short: as §2
NCI-H522 = assay: Growth inhibition of human NCI-H522 cells after 48 hrs by SRB assay; conditions: NCI-H522, 48 h; in short: as §2
COLO 205 = assay: Growth inhibition of human COLO205 cells after 48 hrs by SRB assay; conditions: COLO 205, 48 h; in short: as §2
HCC 2998 = assay: Growth inhibition of human HCC2998 cells after 48 hrs by SRB assay; conditions: HCC 2998, 48 h; in short: as §2
HCT-15 = assay: Growth inhibition of human HCT15 cells after 48 hrs by SRB assay; conditions: HCT-15, 48 h; in short: as §2
HT-29 = assay: Growth inhibition of human HT-29 cells after 48 hrs by SRB assay; conditions: HT-29, 48 h; in short: as §2
SW-620 = assay: Growth inhibition of human SW620 cells after 48 hrs by SRB assay; conditions: SW-620, 48 h; in short: as §1
U-251 = assay: Growth inhibition of human U251 cells after 48 hrs by SRB assay; conditions: U-251, 48 h; in short: as §1
Malme-3M = assay: Growth inhibition of human MALME-3M cells after 48 hrs by SRB assay; in short: as §2
SK-MEL-28 = assay: Growth inhibition of human SK-MEL-28 cells after 48 hrs by SRB assay; conditions: SK-MEL-28, 48 h; in short: as §2
UACC-62 = assay: Growth inhibition of human UACC62 cells after 48 hrs by SRB assay; conditions: UACC-62, 48 h; in short: as §1
IGROV-1 = assay: Growth inhibition of human IGROV1 cells after 48 hrs by SRB assay; conditions: IGROV-1, 48 h; in short: as §2
OVCAR-5 = assay: Growth inhibition of human OVCAR5 cells after 48 hrs by SRB assay; conditions: OVCAR-5, 48 h; in short: as §2
NCI/ADR-RES = assay: Growth inhibition of human NCI/ADR-RES cells after 48 hrs by SRB assay; in short: as §2
SK-OV-3 = assay: Growth inhibition of human SKOV3 cells after 48 hrs by SRB assay; conditions: SK-OV-3, 48 h; in short: as §2
UO-31 = assay: Growth inhibition of human UO31 cells after 48 hrs by SRB assay; conditions: UO-31, 48 h; in short: as §1
DU-145 = assay: Growth inhibition of human DU145 cells after 48 hrs by SRB assay; conditions: DU-145, 48 h; in short: as §2
T47D = assay: Growth inhibition of human T47D cells after 48 hrs by SRB assay; in short: as §1
[1] = read-out: LC50 (the source's name)

Structure (SMILES): COc1ccc(C2CC(c3nc4ccccc4[nH]3)=NN2c2ccccc2)cc1OC (stereo not drawn)
- GI50 (HL-60(TB)): > 100 µM
- TGI (HL-60(TB)): > 100 µM
- CC50 (HL-60(TB); [1]): > 100 µM
- GI50 (SR): > 100 µM
- TGI (SR): > 100 µM
- CC50 (SR; [1]): > 100 µM
- GI50 (A549): 17.1 µM
- TGI (A549): > 100 µM
- CC50 (A549; [1]): > 100 µM
- GI50 (EKVX): 9.83 µM
- TGI (EKVX): > 100 µM
- CC50 (EKVX; [1]): > 100 µM
- GI50 (HOP-92): 3.89 µM
- TGI (HOP-92): > 100 µM
- CC50 (HOP-92; [1]): > 100 µM
- GI50 (NCI-H226): 15.3 µM
- TGI (NCI-H226): > 100 µM
- CC50 (NCI-H226; [1]): > 100 µM
- GI50 (NCI-H23): 16 µM
- TGI (NCI-H23): > 100 µM
- CC50 (NCI-H23; [1]): > 100 µM
- GI50 (NCI-H322M): 21.3 µM
- TGI (NCI-H322M): > 100 µM
- CC50 (NCI-H322M; [1]): > 100 µM
- GI50 (NCI-H460): 13.6 µM
- TGI (NCI-H460): 40 µM
- CC50 (NCI-H460; [1]): > 100 µM
- GI50 (NCI-H522): 5.46 µM
- TGI (NCI-H522): 34.8 µM
- CC50 (NCI-H522; [1]): > 100 µM
- GI50 (COLO 205): 9.88 µM
- TGI (COLO 205): 33.2 µM
- CC50 (COLO 205; [1]): > 100 µM
- GI50 (HCC 2998): 12.4 µM
- TGI (HCC 2998): 26.1 µM
- CC50 (HCC 2998; [1]): 55 µM
- GI50 (HCT-15): 4.1 µM
- TGI (HCT-15): 20.5 µM
- CC50 (HCT-15; [1]): 70.9 µM
- GI50 (HT-29): 9.91 µM
- TGI (HT-29): 24.7 µM
- CC50 (HT-29; [1]): 61.4 µM
- GI50 (SW-620): 6.45 µM
- TGI (SW-620): 23.3 µM
- CC50 (SW-620; [1]): 65.7 µM
- GI50 (U-251): 7.67 µM
- TGI (U-251): 80.2 µM
- CC50 (U-251; [1]): > 100 µM
- GI50 (Malme-3M): 7.47 µM
- TGI (Malme-3M): 92.7 µM
- CC50 (Malme-3M; [1]): > 100 µM
- GI50 (SK-MEL-28): 13.1 µM
- TGI (SK-MEL-28): 39 µM
- CC50 (SK-MEL-28; [1]): > 100 µM
- GI50 (UACC-62): 2.59 µM
- TGI (UACC-62): > 100 µM
- CC50 (UACC-62; [1]): > 100 µM
- GI50 (IGROV-1): 0.92 µM
- TGI (IGROV-1): 19.1 µM
- CC50 (IGROV-1; [1]): > 100 µM
- GI50 (OVCAR-5): 26.7 µM
- TGI (OVCAR-5): > 100 µM
- CC50 (OVCAR-5; [1]): > 100 µM
- GI50 (NCI/ADR-RES): 19 µM
- TGI (NCI/ADR-RES): 94.5 µM
- CC50 (NCI/ADR-RES; [1]): > 100 µM
- GI50 (SK-OV-3): 33.1 µM
- TGI (SK-OV-3): > 100 µM
- CC50 (SK-OV-3; [1]): > 100 µM
- GI50 (UO-31): 2.2 µM
- TGI (UO-31): 39.8 µM
- CC50 (UO-31; [1]): > 100 µM
- GI50 (DU-145): 33.1 µM
- TGI (DU-145): > 100 µM
- CC50 (DU-145; [1]): > 100 µM
- GI50 (T47D): 3.09 µM
- TGI (T47D): 51.1 µM
- CC50 (T47D; [1]): > 100 µM
